Assays:
[1] = Binding affinity to P-gp in dog MDCK-MDR1 cells using calcein-AM as substrate at 100 uM after 30 mins by fluorescence analysis; format: ADME, cell-based, Canis lupus familiaris; details: mdck-mdr1, 0.5 h
In short: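 MDCK-MDR1 cells, 50,000/well, grown to confluence overnight. Compounds in medium incubated 30 min at 37 °C. Calcein-AM then added at 2.5 μM final for 30 min. Cells washed with ice-cold PBS; fluorescence read at 485/535 nm against untreated basal level.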

HepG2 [2] = assay: Cytotoxicity against human HepG2 cells at EC50 concentration incubated for 2 hrs by MTT assay; format: cell-based; details: hepg2, 2 h
In short: (§1)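 HepG2 cells in DMEM with 10% FBS at 37 °C, 5% CO2, grown to 70% confluence. 10^4 cells/well treated in serum-free medium for 2 h. MTT at 0.5 mg/mL for 2 h, formazan dissolved in DMSO, absorbance read at 570 nm. Viability as percent of control MTT reduction; sextuplicate, repeated twice.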

Left cardiac atrium [3] = assay: Antiarrhythmic activity in 50 Hz sinusoidal alternating current-induced guinea pig left atrium arrhythmias model assessed as increase in threshold of ac-arrhythmia at 1 x 10^-5 M measured for every 30 mins relative to control; format: functional, Cavia porcellus; details: dose 1 10^-5M, 0.5 h, at 10 µM
In short: (§2)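 Guinea pig left atria mounted between platinum field electrodes in modified Krebs-Henseleit (pH 7.4, 95% O2–5% CO2, 35 °C), isometric force recorded. 50 Hz sinusoidal AC of rising strength applied; current intensity (mA/cm²) producing extra beats taken as ac-arrhythmia threshold. Stabilized 60 min, then compounds added cumulatively every 30 min.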

Right cardiac atrium [4] = assay: Negative chronotropic activity in guinea pig spontaneously beating right atrium assessed as decrease in atrial rate at 1 x 10^-5 M relative to control; format: ADME, tissue-based, Cavia porcellus; design: scale not given: the % may be the effect or the level left; details: 10 µM, dose 1 10^-5M
In short: (§3)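 Isometric recording of rate and developed force. Compounds added cumulatively, 0.01–100 μM, each after steady state. Percent change from control; rate data n = 7–8. EC50 by probit analysis.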

[5] = Toxicity in mouse assessed as motor coordination impairment by measuring number of falls from rotarod at 50 mg/kg, ip measured after 30 mins by rotarod test; format: organism-based; details: in vivo, 0.5 h
[6] = Toxicity in mouse assessed as motor coordination impairment by measuring number of falls from rotarod at 50 mg/kg, ip measured after 45 mins by rotarod test; format: organism-based; details: in vivo
Left cardiac atrium [7] = assay: Negative inotropic activity in guinea pig left atrium assessed as decrease in 1 Hz driven developed tension; format: tissue-based; details: Cavia porcellus
Left cardiac atrium [8] = assay: Antiarrhythmic activity in 50 Hz sinusoidal alternating current-induced guinea pig left atrium arrhythmias model assessed as increase in threshold of ac-arrhythmia measured for every 30 mins relative to control; format: functional, tissue-based; details: Cavia porcellus, 0.5 h
[9] = Toxicity in mouse assessed as motor coordination impairment by measuring number of falls from rotarod at 25 mg/kg, ip measured after 30 mins by rotarod test; format: organism-based; details: in vivo, 0.5 h
[10] = Toxicity in mouse assessed as motor coordination impairment by measuring number of falls from rotarod at 25 mg/kg, ip measured after 60 mins by rotarod test; format: organism-based; details: in vivo, 1 h
HepG2 [11] = assay: Cytotoxicity against human HepG2 cells at 10 times of EC50 concentration incubated for 2 hrs by MTT assay; format: cell-based; details: hepg2, 2 h; in short: as §1
Ileum [12] = assay: Inhibition of calcium-induced contraction in K+-depolarized guinea pig longitudinal smooth muscle at 5 x 10^-5 M relative to control; format: tissue-based; details: Cavia porcellus, dose 5 10^-5M
Right cardiac atrium [13] = assay: Negative inotropic activity in guinea pig spontaneously beating right atrium assessed as decrease in developed tension at 5 x 10^-6 M relative to control; format: ADME, tissue-based, Cavia porcellus; design: scale not given: the % may be the effect or the level left; details: 5 µM, dose 5 10^-6M
In short: (§4)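 Spontaneously beating guinea pig right atria in PSS, pH 7.4, 35 °C, gassed with 95% O2–5% CO2. Isometric recording of rate and developed force. Compounds added cumulatively, 0.01–100 μM, each after steady state. Percent change from control; rate data n = 7–8. EC50 by probit analysis.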

[14] = Toxicity in mouse assessed as motor coordination impairment by measuring number of falls from rotarod at 50 mg/kg, ip measured after 60 mins by rotarod test; format: organism-based; details: in vivo, 1 h
Ileum [15] = assay: Inhibition of calcium-induced contraction in K+-depolarized guinea pig longitudinal smooth muscle; format: tissue-based; details: Cavia porcellus
[16] = Toxicity in mouse assessed as motor coordination impairment by measuring number of falls from rotarod at 25 mg/kg, ip measured after 45 mins by rotarod test; format: organism-based; details: in vivo
Aorta = assay: Inhibition of calcium-induced contraction in K+-depolarized guinea pig aortic strips at 1 x 10^-4 M relative to control; format: tissue-based; details: Cavia porcellus, dose 1 10^-4M
In short: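 Helicoidal guinea pig aortic strips at 1 g resting force in PSS at 35 °C, contracted with 80 mM KCl (K+ replacing Na+). At plateau (about 45 min), compounds added cumulatively, 0.1–100 μM.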

Left cardiac atrium [17] = assay: Negative inotropic activity in guinea pig left atrium assessed as decrease in 1 Hz driven developed tension at 1 x 10^-5 M relative to control; format: tissue-based, Cavia porcellus; design: scale not given: the % may be the effect or the level left; details: 10 µM, dose 1 10^-5M
In short: (§5)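 Guinea pig left atria paced at 1 Hz (rectangular pulses 0.6–0.8 ms, […]) in PSS, pH 7.4, 35 °C, 95% O2–5% CO2. Isometric developed tension recorded. Cumulative concentrations 0.01–100 μM in PSS, each added after steady state. Change expressed as percent of control (n = 5–6).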

Right cardiac atrium [18] = assay: Negative inotropic activity in guinea pig spontaneously beating right atrium assessed as decrease in developed tension; format: ADME, tissue-based; details: Cavia porcellus; in short: as §3
Right cardiac atrium [19] = assay: Negative chronotropic activity in guinea pig spontaneously beating right atrium assessed as decrease in atrial rate at 1 x 10^-4 M relative to control; format: ADME, tissue-based, Cavia porcellus; design: scale not given: the % may be the effect or the level left; details: 100 µM, dose 1 10^-4M; in short: as §4
Left cardiac atrium [20] = assay: Antiarrhythmic activity in 50 Hz sinusoidal alternating current-induced guinea pig left atrium arrhythmias model assessed as increase in threshold of ac-arrhythmia at 1 x 10^-4 M measured for every 30 mins relative to control; format: functional, Cavia porcellus; details: dose 1 10^-4M, 0.5 h, at 100 µM; in short: as §2
Left cardiac atrium [21] = assay: Negative inotropic activity in guinea pig left atrium assessed as decrease in 1 Hz driven developed tension at 1x 10^-4 M relative to control; format: ADME, tissue-based, Cavia porcellus; design: scale not given: the % may be the effect or the level left; details: 100 µM, dose 1 10^-4M; in short: as §5
Ileum [22] = assay: Inhibition of calcium-induced contraction in K+-depolarized guinea pig longitudinal smooth muscle at 1 x 10^-4 M relative to control; format: tissue-based; details: Cavia porcellus, dose 1 10^-4M
Right cardiac atrium [23] = assay: Negative chronotropic activity in guinea pig spontaneously beating right atrium assessed as decrease in atrial rate; format: tissue-based; details: Cavia porcellus; in short: as §4
Left cardiac atrium [24] = assay: Negative inotropic activity in guinea pig left atrium assessed as decrease in 1 Hz driven developed tension at 1 x 10^-7 M relative to control; format: ADME, tissue-based, Cavia porcellus; design: scale not given: the % may be the effect or the level left; details: 0.1 µM, dose 1 10^-7M; in short: as §5
Left cardiac atrium [25] = assay: Potency index, ratio of mexiletine EC50 to test compound EC50 for antiarrhythmic activity in guinea pig left atrium model of current induced arrhythmias assessed as increase in threshold of ac-arrhythmia; format: functional, Cavia porcellus
[26] = Binding affinity to P-gp in dog MDCK-MDR1 cells using calcein-AM as substrate after 30 mins by fluorescence analysis; format: ADME, cell-based; details: Canis lupus familiaris, MDCK-MDR1, 0.5 h
Left cardiac atrium [27] = assay: Potency index, ratio of mexiletine EC50 to test compound EC50 for negative inotropic activity in guinea pig left atrium assessed as decrease in developed tension; format: ADME, tissue-based, Cavia porcellus
Ileum [28] = assay: Inhibition of calcium-induced contraction in K+-depolarized guinea pig longitudinal smooth muscle at 1 x 10^-5 M relative to control; format: tissue-based; details: Cavia porcellus, dose 1 10^-5M

Structure (SMILES)	Activity [1]	Activity (HepG2 [2])	Activity (Left cardiac atrium [3])	Activity (Right cardiac atrium [4])	Activity [5]	Activity [6]	EC50 (Left cardiac atrium [7])	EC50 (Left cardiac atrium [8])	Activity [9]	Activity [10]	Activity (HepG2 [11])	Activity (Right cardiac atrium [13])	Activity [14]	IC50 (Ileum [15])	Activity [16]	inhibition at 100 µM (Aorta)	Activity (Left cardiac atrium [17])	EC50 (Right cardiac atrium [18])	Activity (Left cardiac atrium [20])	inhibition at 100 µM (Ileum [22])	further results
Cc1cccc(C)c1OCC(N)C(C)(C)C.Cl (stereo not given)	Not Active	Non-Toxic	71%	7%	3.1	1.8	0.042 µM	2.11 µM	2.7	0.8	Non-Toxic	77%	1.2	10.7 µM	1.7	38%	92%	1.02 µM	–	–	inhibition at 50 µM (Ileum [12]): 73%
Cc1cccc(C)c1OCC(N)C(C)C.Cl (stereo not given)	Not Active	Non-Toxic	–	–	3	2.1	0.021 µM	18.4 µM	2.6	1.1	Non-Toxic	–	1	19.6 µM	2.2	11%	–	–	145%	88%	Activity (Right cardiac atrium [19]): 55%; Activity (Left cardiac atrium [21]): 84%; EC50 (Right cardiac atrium [23]): 13.1 µM
Cc1cccc(C)c1OCC(N)Cc1ccccc1.Cl (stereo not given)	–	Non-Toxic	169%	24%	4.4	3.5	0.012 µM	4.36 µM	2.9	1.2	Non-Toxic	57%	1.3	3.6 µM	1.9	33%	–	0.066 µM	–	–	Activity (Left cardiac atrium [24]): 79%; Ratio EC50 (Left cardiac atrium [25]): 2.7; EC50 [26]: 8.4 µM; Ratio EC50 (Left cardiac atrium [27]): 4; inhibition at 10 µM (Ileum [28]): 73%
Cc1cccc(C)c1OCC(C)N.Cl (stereo not given) [MEXILETINE HYDROCHLORIDE]	Not Active	–	–	–	3.8	3.5	0.045 µM	11.6 µM	1.3	–	–	–	–	–	0.8	5%	90%	–	64%	81%	EC50 (Right cardiac atrium [23]): 0.014 µM

— ChEMBL document CHEMBL4715731, “Synthesis, antiarrhythmic activity, and toxicological evaluation of mexiletine analogues” (Eur J Med Chem, 2016)
